# Experimental data of several laboratories.
# Compare with care: the assays were run in different laboratories.
# Cell line: A549
# Observed: cell growth or viability
Compound,assay,conditions,measurement,result
O=C(CN1C(=O)/C(=C/C2CC2)SC1=S)Nc1ccccc1,MTT,10 µM,inhibition,28.9%
COc1cccc2c1C(=O)c1c(O)c3c(c(O)c1C2=O)C[C@@](O)(C(=O)CO)C[C@@H]3O[C@H]1C[C@H](N)[C@H](O)[C@H](C)O1,SRB,48 h,GI50,< 10 µg/mL
COC(C)(C)CCC[C@](C)(O)[C@H]1CC[C@]2(C)[C@@H]1[C@H](O)C[C@@H]1[C@@]3(C)CC[C@H](O)C(C)(C)[C@@H]3CC[C@]12C,MTT,72 h,IC20,660 nM
O=C1Nc2ccccc2C1=NNc1nnc(Cc2ccccc2)c2ccccc12,,30 µM,inhibition,81.1%
O=C(CN1C(=O)/C(=C/c2ccco2)SC1=S)Nc1ccccc1,MTT,10 µM,inhibition,39.5%
COc1ccc(-c2nc(NN=C3C(=O)Nc4ccc(F)cc43)c3ccccc3n2)cc1OC,,30 µM,inhibition,4.9%
O=C(CN1C(=O)/C(=C/c2ccccn2)SC1=S)Nc1ccccc1,MTT,10 µM,inhibition,32.6%
COc1ccc2c(c1)C(=NNc1nc(-c3ccc(OC)c(OC)c3)nc3ccccc13)C(=O)N2,,30 µM,inhibition,17%
COc1ccccc1OCCNCC(O)COc1cccc2[nH]c3ccccc3c12 (centres unmarked),CCK-8,"100 µM, 72 h",viability,< 50%
O=C(CN1C(=O)/C(=C/c2ccc(Cl)cc2Cl)SC1=S)Nc1ccccc1,MTT,10 µM,inhibition,4.43%
CC/C(=C(\c1ccccc1)c1ccc(OCCN(C)C)cc1)c1ccccc1,ATP luminescence,72 h,EC90,26.1 µM
O=C(CN1C(=O)/C(=C/c2cccc(Cl)c2)SC1=S)Nc1ccccc1,MTT,10 µM,inhibition,25.9%
CC(C)=CCC[C@](C)(O)[C@H]1CC[C@]2(C)[C@@H]1[C@H](O)C[C@@H]1[C@@]3(C)CC[C@H](O[C@@H]4O[C@H](CO)[C@@H](O)[C@H](O)[C@H]4O[C@@H]4O[C@H](CO)[C@@H](O)[C@H](O)[C@H]4O)C(C)(C)[C@@H]3CC[C@]12C,MTT,72 h,IC80,> 100 µM
COc1ccc(CCNCC(O)COc2cccc(C)c2)cc1OC (centres unmarked),CCK-8,"100 µM, 72 h",viability,< 50%
C=C(c1ccc(C(=O)O)cc1)c1cc2c(cc1C)C(C)(C)CCC2(C)C,MTT,72 h,EC50,58 µM
COc1ccc2c(c1)C(=NNc1ncnc3cc(OC)c(OC)cc13)C(=O)N2,,10 µM,inhibition,-10.4%
CCN(CC)CCNC(=O)c1c(C)[nH]c(/C=C2\C(=O)Nc3ccc(F)cc32)c1C,,30 µM,inhibition,85.7%
COc1cccc(NC(=O)CN2C(=O)/C(=C/c3ccccc3)SC2=S)c1,MTT,10 µM,inhibition,26.3%
CCCCc1nc(Cl)c(CO)n1Cc1ccc(-c2ccccc2-c2nn[nH]n2)cc1,MTT,72 h,EC50,63 µM
CNS(=O)(=O)Nc1nccc(Cc2c(C)c3ccc(Oc4ncccn4)cc3oc2=O)c1F,CCK-8,,GI50,5.07 µM
